According to ChEMBL document CHEMBL1123566, “Synthesis and cardiac electrophysiological activity of 2- and 3-[(substituted phenyl)alkyl]quinuclidines. Structure-activity relationships” (1987):
Values joined by “and” are separate entries in the source; they are usually repeats but may differ in a detail not shown here. Identical values can stand only once.

Experiments:
Canis familiaris [1] = assay: Conduction time was determined by intraduodenal administration of 30 mg/kg (high dose) of compound in anesthetized dogs. Value was reported for experiment 1; type: functional, Canis lupus familiaris
In short: (§1)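 Anesthetized dogs; compound given intraduodenally, generally as two doses, the second a cumulative (high) dose. LV functional refractory period and conduction time measured 15, 30 and 45 min after dosing; heart rate and blood pressure measured during nonpacing intervals. Values are % change from control, given per individual animal. Active if FRP or CT prolonged by ≥12%.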

Canis familiaris [2] = species: Canis familiaris; assay: In vitro electrophysiological evaluation in canine cardiac ventricular muscle reported as maximum % change for conduction time(CT) at 0.1-10 uM concentration range; Minimal (<10% decrease or increase in CT).; type: functional, Canis lupus familiaris, Muscle tissue
In short: (§2)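 Canine right ventricle and papillary muscle strips in oxygenated Tyrode's solution, fitted with stimulating and recording electrodes. The extra-stimulus conduction-interval method was adapted for in vitro use. FRP and CT were read from a conduction-interval curve before and after various compound concentrations, and expressed as percent change from control. Compounds were taken from 10 mM deionized-water stock into Tyrode's. Each strip was used once as its own control.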

Canis familiaris [3] = assay: Heart rate was determined by intraduodenal administration of 30 mg/kg (high dose) of compound in anesthetized dogs. Value was reported for experiment 1; type: functional, Canis lupus familiaris; in short: as §1
Canis familiaris [4] = assay: Heart rate was determined by intraduodenal administration of 10 mg/kg (low dose) of compound in anesthetized dogs. Value was reported for experiment 1; type: functional, Canis lupus familiaris; in short: as §1
Canis familiaris [5] = assay: Mean arterial blood pressure was determined by intraduodenal administration of 30 mg/kg (high dose) of compound in anesthetized dogs. Value was reported for experiment 2; type: functional, Canis lupus familiaris
Canis familiaris [6] = species: Canis familiaris; assay: In vitro electrophysiological evaluation in canine cardiac Purkinje fibres reported as percent change Vmax at 10 uM at concentration range of 0.1-30 uM; type: functional; details: Canis lupus familiaris, Purkinje fiber
In short: (§3)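 Canine cardiac Purkinje fibres, intracellular microelectrode recording, paced at a basic cycle length of 1 s. APD95 and Vmax read simultaneously. Compound: 10 mM stock in deionized water, diluted into Tyrode's solution, tested over the stated concentration range. Each fibre used once as its own control. Result is % change from control, given at 10 µM or as the maximum with its concentration. M = <10% decrease or an increase in Vmax.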

Canis familiaris [7] = species: Canis familiaris; assay: In vitro electrophysiological evaluation in canine cardiac Purkinje fibres reported as percent change Vmax at 10 uM at concentration range of 0.1-30 uM; Minimal (<10% decrease or increase in V max).; type: functional, organism-based; details: Canis lupus familiaris, Purkinje fiber; in short: as §3
Canis familiaris [8] = assay: Left ventricular refractory period was determined by intraduodenal administration of 10 mg/kg (low dose) of compound in anesthetized dogs. Value was reported for experiment 1; type: functional, Canis lupus familiaris, Cardiac ventricle
In short: (§4)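 Anesthetized dogs received two intraduodenal doses, the second cumulative (low dose/high dose). Left ventricular FRP and CT were measured 15, 30 and 45 min after dosing. Heart rate and mean blood pressure were taken during nonpacing intervals. Values are percent change from control. The vehicle was 5% dextrose in water/tragacanth. Activity was defined as ≥12% prolongation of FRP or CT.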

Canis familiaris [9] = species: Canis familiaris; assay: In vitro electrophysiological activity in canine cardiac occurred is 1 uM; type: functional, Canis lupus familiaris, Heart
Canis familiaris [10] = species: Canis familiaris; assay: In vitro electrophysiological evaluation in canine cardiac ventricular muscle reported as % change for conduction time(CT) at 10 uM at 0.1-30 uM concentration range; Minimal (<10% decrease or increase in CT).; type: functional, Canis lupus familiaris, Muscle tissue
Canis familiaris [11] = species: Canis familiaris; assay: In vitro electrophysiological evaluation in canine cardiac ventricular muscle reported as maximum % change for functional refractory period (FRP) at 0.1-30 uM concentration range; concentration at which it occurred is 1 uM.; design: species or system Canis lupus familiaris, Muscle tissue; in short: as §2
Canis familiaris [12] = assay: Conduction time was determined by intraduodenal administration of 10 mg/kg (low dose)of compound in anesthetized dogs. Value was reported for experiment 2; type: functional, Canis lupus familiaris; in short: as §1
Canis familiaris [13] = species: Canis familiaris; assay: In vitro electrophysiological evaluation in canine cardiac ventricular muscle reported as maximum % change for functional refractory period (FRP) at 0.1-10 uM concentration range; concentration at which it occurred is 1 uM.; design: species or system Canis lupus familiaris, Muscle tissue; in short: as §2
Canis familiaris [14] = assay: Heart rate was determined by intraduodenal administration of 10 mg/kg (low dose) of compound in anesthetized dogs. Value was reported for experiment 2; type: functional, Canis lupus familiaris; in short: as §1
Canis familiaris [15] = assay: Conduction time was determined by intraduodenal administration of 30 mg/kg (high dose)of compound in anesthetized dogs. Value was reported for experiment 2; type: functional, Canis lupus familiaris; in short: as §1
Canis familiaris [16] = assay: Left ventricular refractory period was determined by intraduodenal administration of 30 mg/kg (high dose) of compound in anesthetized dogs. Value was reported for experiment 2; type: functional, Canis lupus familiaris, Cardiac ventricle; in short: as §4
Canis familiaris [17] = assay: Mean arterial blood pressure was determined by intraduodenal administration of 10 mg/kg (low dose)of compound in anesthetized dogs. Value was reported for experiment 2; type: functional, Canis lupus familiaris
Canis familiaris [18] = species: Canis familiaris; assay: In vitro electrophysiological evaluation in canine cardiac ventricular muscle reported as % change for the functional refractory period (FRP) at 10 uM at concentration range of 0.1-10 uM; design: species or system Canis lupus familiaris, Muscle tissue; in short: as §2
Canis familiaris [19] = species: Canis familiaris; assay: In vitro electrophysiological evaluation in canine cardiac ventricular muscle reported as maximum % change for conduction time(CT) at 0.1-30 uM concentration range; Minimal (<10% decrease or increase in CT).; type: functional, Canis lupus familiaris, Muscle tissue; in short: as §2
Canis familiaris [20] = species: Canis familiaris; assay: In vitro electrophysiological evaluation in canine cardiac ventricular muscle reported as % change for conduction time(CT) at 10 uM at 0.1-10 uM concentration range; Minimal (<10% decrease or increase in CT).; type: functional, Canis lupus familiaris, Muscle tissue
Canis familiaris [21] = assay: Left ventricular refractory period was determined by intraduodenal administration of 30 mg/kg (high dose) of compound in anesthetized dogs. Value was reported for experiment 1; type: functional, Canis lupus familiaris, Cardiac ventricle; in short: as §4
Canis familiaris [22] = assay: Conduction time was determined by intraduodenal administration of 10 mg/kg (low dose) of compound in anesthetized dogs. Value was reported for experiment 1; type: functional, Canis lupus familiaris; in short: as §1
Canis familiaris [23] = assay: Heart rate was determined by intraduodenal administration of 30 mg/kg (high dose) of compound in anesthetized dogs. Value was reported for experiment 2; type: functional, Canis lupus familiaris; in short: as §1
Canis familiaris [24] = species: Canis familiaris; assay: In vitro electrophysiological evaluation in canine cardiac Purkinje fibres reported as % change for action potential duration at 10 uM at 0.1-30 uM concentration range; type: functional, Canis lupus familiaris, Purkinje fiber; in short: as §3
Canis familiaris [25] = species: Canis familiaris; assay: In vitro electrophysiological evaluation in canine cardiac ventricular muscle reported as maximum % change for functional refractory period (FRP) at 0.1-30 uM concentration range; concentration at which it occurred is 30 uM.; design: species or system Canis lupus familiaris, Muscle tissue; in short: as §2
Canis familiaris [26] = assay: Mean arterial blood pressure was determined by intraduodenal administration of 30 mg/kg (high dose) of compound in anesthetized dogs. Value was reported for experiment 1; type: functional, Canis lupus familiaris
Canis familiaris [27] = species: Canis familiaris; assay: In vitro electrophysiological evaluation in canine cardiac ventricular muscle reported as % change for the functional refractory period (FRP) at 10 uM at concentration range of 0.1-30 uM; design: species or system Canis lupus familiaris, Muscle tissue; in short: as §2
Canis familiaris [28] = species: Canis familiaris; assay: In vitro electrophysiological evaluation in canine cardiac Purkinje fibres reported as % change for action potential duration at a concentration of 10 uM; type: functional, Canis lupus familiaris, Purkinje fiber; in short: as §3
Canis familiaris [29] = assay: Left ventricular refractory period was determined by intraduodenal administration of 10 mg/kg (low dose) of compound in anesthetized dogs. Value was reported for experiment 2; type: functional, Canis lupus familiaris, Cardiac ventricle; in short: as §4
Canis familiaris [30] = assay: Mean arterial blood pressure was determined by intraduodenal administration of 10 mg/kg (low dose)of compound in anesthetized dogs. Value was reported for experiment 1; type: functional, Canis lupus familiaris
Canis familiaris [31] = species: Canis familiaris; assay: In vitro electrophysiological evaluation in canine cardiac occurred is 30 uM; type: functional; details: Canis lupus familiaris; Heart

## Cl.O=C(CCC1C(=O)C2CCN1CC2)c1ccc(Cl)cc1 (stereo unspecified)
Canis familiaris [1]
  CT: 14%
Canis familiaris [2]
  CT: <10%
Canis familiaris [3]
  HR: -18%
Canis familiaris [4]
  HR: -13%
Canis familiaris [5]
  Mean blood pressure: 23%
Canis familiaris [6]
  Vmax: -10%
Canis familiaris [7]
  Vmax: < 10%
Canis familiaris [8]
  LV FRP: 15%
Canis familiaris [9]
  APD95: 14% and 12%
Canis familiaris [10]
  CT: <10%
Canis familiaris [11]
  FRP: 15%
Canis familiaris [12]
  CT: 4%
Canis familiaris [13]
  FRP: 22%
Canis familiaris [14]
  HR: -15%
Canis familiaris [15]
  CT: 13%
Canis familiaris [16]
  LV FRP: 6%
Canis familiaris [17]
  Mean blood pressure: 18%
Canis familiaris [18]
  FRP: 17%
Canis familiaris [19]
  CT: <10%
Canis familiaris [20]
  CT: <10%
Canis familiaris [21]
  LV FRP: 15%
Canis familiaris [22]
  CT: 5%
Canis familiaris [23]
  HR: -21%
Canis familiaris [24]
  APD95: 5%
Canis familiaris [25]
  FRP: -9%
Canis familiaris [26]
  Mean blood pressure: 0%
Canis familiaris [27]
  FRP: 10%
Canis familiaris [28]
  APD95: 13%
Canis familiaris [29]
  LV FRP: 12%
Canis familiaris [30]
  Mean blood pressure: -5%
Canis familiaris [31]
  Vmax: -26% and -18%
